# Reference: ChEMBL document CHEMBL4602731, “A γ-Lactam Siderophore Antibiotic Effective against Multidrug-Resistant Gram-Negative Bacilli” (J Med Chem, 2020)
# Legend:
# [1] = biological target: Penicillin-binding protein 3 (Pseudomonas aeruginosa) (UniProt Q51504); experiment: Stabilization of Pseudomonas aeruginosa PBP3 assessed as melting temperature at 0.2 mM by DSF thermal shift assay (reference value: 44.1 +/- 0.14 degC)
# How it was run: (§1)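 Ligand at […], ceftazidime at 0.2 mM as positive control; no-ligand control with 1% DMSO. Derivative of fluorescence change plotted against temperature.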
# Pseudomonas aeruginosa [2] = experiment: Antimicrobial activity against Pseudomonas aeruginosa clinical isolate in presence of 1 ug/ml iron by standard broth microdilution method
# Pseudomonas aeruginosa [3] = experiment: Antimicrobial activity against Pseudomonas aeruginosa clinical isolate in absence of iron by standard broth microdilution method
# Escherichia coli = experiment: Antimicrobial activity against Escherichia coli clinical isolates by standard broth microdilution method; format: functional
# Pseudomonas aeruginosa [4] = experiment: Antimicrobial activity against Pseudomonas aeruginosa clinical isolate in presence of 0.1 ug/ml iron by standard broth microdilution method
# Klebsiella pneumoniae = experiment: Antimicrobial activity against Klebsiella pneumoniae clinical isolates by standard broth microdilution method; format: functional
# Pseudomonas aeruginosa [5] = experiment: Antimicrobial activity against Pseudomonas aeruginosa clinical isolates by standard broth microdilution method; format: functional
# Pseudomonas aeruginosa [6] = experiment: Antimicrobial activity against Pseudomonas aeruginosa clinical isolate in presence of 10 ug/ml iron by standard broth microdilution method
# [7] = Stability in pH 7.5 phosphate buffer assessed as compound hydrolysis measured 24 hrs after reconstitution; format: physicochemical; conditions: read-out: Drug degradation
# [8] = Half life in CD1 mouse at 50 mg/kg, iv after 2 hrs by HPLC-MS/MS analysis; format: ADME, organism-based; conditions: in vivo
# How it was run: (§2)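 CD-1 mice, single IV dose of 50 mg/kg, parallel sampling in groups of 24 animals. Blood is taken by cardiac puncture under isoflurane into lithium heparin or K2EDTA tubes and spun at 2500 × g for 15 min at 4 °C. Plasma is precipitated with acetonitrile and run on HPLC-MS/MS against a spiked-plasma calibration curve with internal standard. Parameters come from noncompartmental analysis.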
# [9] = Half life CD1 mouse liver microsomes; format: ADME, Microsome
# [10] = Substrate activity at VIM-2 (unknown origin) assessed as Kcat for compound hydrolysis by diode array spectrophotometry; format: ADME; conditions: bacteria
# [11] = biological target: Voltage-gated inwardly rectifying potassium channel KCNH2 (Homo sapiens, UniProt Q12809); experiment: Binding affinity to human ERG at 30 uM
# Chain of Voltage-gated inwardly rectifying potassium channel KCNH2 (Q12809 whole entry): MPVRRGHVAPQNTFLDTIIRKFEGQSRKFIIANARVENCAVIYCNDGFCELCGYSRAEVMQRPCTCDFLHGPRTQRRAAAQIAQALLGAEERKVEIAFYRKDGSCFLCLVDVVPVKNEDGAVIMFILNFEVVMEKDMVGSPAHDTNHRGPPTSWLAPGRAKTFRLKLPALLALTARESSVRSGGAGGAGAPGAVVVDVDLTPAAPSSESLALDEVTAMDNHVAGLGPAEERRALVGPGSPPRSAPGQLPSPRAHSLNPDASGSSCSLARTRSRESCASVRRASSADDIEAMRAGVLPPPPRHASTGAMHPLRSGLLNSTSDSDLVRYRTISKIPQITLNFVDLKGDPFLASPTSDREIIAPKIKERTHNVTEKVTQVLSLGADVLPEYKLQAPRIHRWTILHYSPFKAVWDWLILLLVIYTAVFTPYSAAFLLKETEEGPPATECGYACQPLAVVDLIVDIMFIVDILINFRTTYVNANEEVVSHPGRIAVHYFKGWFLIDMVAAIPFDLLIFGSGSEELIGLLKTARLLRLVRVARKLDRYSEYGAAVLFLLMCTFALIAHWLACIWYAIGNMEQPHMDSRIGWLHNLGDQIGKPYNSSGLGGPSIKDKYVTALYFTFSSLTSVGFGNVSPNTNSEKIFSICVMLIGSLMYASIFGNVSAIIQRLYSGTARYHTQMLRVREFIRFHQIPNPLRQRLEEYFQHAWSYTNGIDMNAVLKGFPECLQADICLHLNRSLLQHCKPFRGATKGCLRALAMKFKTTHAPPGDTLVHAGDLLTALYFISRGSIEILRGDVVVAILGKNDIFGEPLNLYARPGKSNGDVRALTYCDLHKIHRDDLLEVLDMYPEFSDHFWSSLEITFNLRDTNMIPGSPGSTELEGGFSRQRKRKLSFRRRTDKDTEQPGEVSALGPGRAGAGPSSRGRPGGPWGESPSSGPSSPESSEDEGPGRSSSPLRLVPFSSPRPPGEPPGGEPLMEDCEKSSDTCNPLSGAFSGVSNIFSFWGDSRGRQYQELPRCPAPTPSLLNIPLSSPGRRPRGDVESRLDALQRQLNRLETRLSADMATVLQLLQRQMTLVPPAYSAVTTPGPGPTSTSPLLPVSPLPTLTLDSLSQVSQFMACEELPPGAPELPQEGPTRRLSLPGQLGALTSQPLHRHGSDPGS
# Cytochrome P450 = experiment: Inhibition of CYP450 (unknown origin) at 30 uM; format: ADME, protein assay; conditions: human
# [12] = Substrate activity at IMP-1 (unknown origin) assessed as Kcat/Km ratio for compound hydrolysis by diode array spectrophotometry; format: ADME; conditions: bacteria
# [13] = biological target: Prostaglandin G/H synthase 1 (Homo sapiens) (UniProt P23219); experiment: Inhibition of COX1 (unknown origin) at 30 uM relative to control
# Chain of Prostaglandin G/H synthase 1 (Homo sapiens) (P23219 whole entry): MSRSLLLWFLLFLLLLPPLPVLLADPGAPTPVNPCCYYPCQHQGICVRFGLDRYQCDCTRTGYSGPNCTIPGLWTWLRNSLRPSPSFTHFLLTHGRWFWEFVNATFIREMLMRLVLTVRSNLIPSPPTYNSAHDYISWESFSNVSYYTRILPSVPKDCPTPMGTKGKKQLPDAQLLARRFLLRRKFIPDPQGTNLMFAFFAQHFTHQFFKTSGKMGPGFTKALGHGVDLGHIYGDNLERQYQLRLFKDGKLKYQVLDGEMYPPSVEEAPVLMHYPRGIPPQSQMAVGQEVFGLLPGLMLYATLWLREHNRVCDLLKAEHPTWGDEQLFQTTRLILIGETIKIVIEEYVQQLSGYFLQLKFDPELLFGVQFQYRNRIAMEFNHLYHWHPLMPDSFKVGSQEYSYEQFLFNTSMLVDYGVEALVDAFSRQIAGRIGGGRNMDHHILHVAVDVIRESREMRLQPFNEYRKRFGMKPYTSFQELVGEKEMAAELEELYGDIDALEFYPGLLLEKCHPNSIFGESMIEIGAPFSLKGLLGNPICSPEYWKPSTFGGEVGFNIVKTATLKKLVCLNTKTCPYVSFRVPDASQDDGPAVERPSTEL
# How it was run: (§3)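 Safety panel of 44 enzymes, receptors and channels, with compound tested at 30 μM. Percent inhibition is measured.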
# [14] = Stability in pH 7.5 phosphate buffer assessed as compound hydrolysis after 2 weeks at room temperature; format: physicochemical; conditions: read-out: Drug degradation
# Pseudomonas aeruginosa [15] = experiment: Antimicrobial activity against Pseudomonas aeruginosa PAO1 in presence of 10 ug/ml iron by standard broth microdilution method; format: functional
# How it was run: (§4)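 MICs by CLSI broth microdilution, inoculum 6 × 10^4 CFU/mL, in cation-adjusted Mueller–Hinton broth iron-depleted with cation-exchange resin (reported to leave 0.02 μg/mL iron). Soluble iron added back; total media iron expected 0.02, 0.12, 1.02 and 10.02 μg/mL.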
# Hepatocyte = experiment: Toxicity in human primary hepatocytes at 100 uM incubated for 72 hrs; format: cell-based
# How it was run: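 Primary human hepatocytes exposed to compound at a maximum of 100 μM for 72 h.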
# [16] = AUClast in CD1 mouse at 50 mg/kg, iv after 2 hrs by HPLC-MS/MS analysis; format: ADME, organism-based; design: time < 2 hr, dose 50 mg/kg, route intravenous; conditions: in vivo; how it was run: as §2
# [17] = AUC (infinity) in CD1 mouse at 50 mg/kg, iv after 2 hrs by HPLC-MS/MS analysis; format: ADME, organism-based; design: dose 50 mg/kg, route intravenous, time infinity; conditions: in vivo; how it was run: as §2
# [18] = Half life human liver microsomes; format: ADME, Microsome
# [19] = Substrate activity at KPC-2 (unknown origin) assessed as compound hydrolysis at 100 uM by diode array spectrophotometry; format: ADME; conditions: bacteria
# [20] = biological target: Penicillin-binding protein 3 (Pseudomonas aeruginosa) (UniProt Q51504); experiment: Stabilization of Pseudomonas aeruginosa PBP3 assessed as increase in melting temperature at 1 mM by DSF thermal shift assay
# [21] = Substrate activity at PER-2 (unknown origin) assessed as compound hydrolysis at 100 uM by diode array spectrophotometry; format: ADME; conditions: bacteria
# [22] = biological target: cGMP-inhibited 3',5'-cyclic phosphodiesterase 3A (Homo sapiens) (UniProt Q14432); experiment: Inhibition of PDE3A (unknown origin) at 30 uM relative to control; how it was run: as §3
# Chain of cGMP-inhibited 3',5'-cyclic phosphodiesterase 3A (Homo sapiens) (Q14432 whole entry): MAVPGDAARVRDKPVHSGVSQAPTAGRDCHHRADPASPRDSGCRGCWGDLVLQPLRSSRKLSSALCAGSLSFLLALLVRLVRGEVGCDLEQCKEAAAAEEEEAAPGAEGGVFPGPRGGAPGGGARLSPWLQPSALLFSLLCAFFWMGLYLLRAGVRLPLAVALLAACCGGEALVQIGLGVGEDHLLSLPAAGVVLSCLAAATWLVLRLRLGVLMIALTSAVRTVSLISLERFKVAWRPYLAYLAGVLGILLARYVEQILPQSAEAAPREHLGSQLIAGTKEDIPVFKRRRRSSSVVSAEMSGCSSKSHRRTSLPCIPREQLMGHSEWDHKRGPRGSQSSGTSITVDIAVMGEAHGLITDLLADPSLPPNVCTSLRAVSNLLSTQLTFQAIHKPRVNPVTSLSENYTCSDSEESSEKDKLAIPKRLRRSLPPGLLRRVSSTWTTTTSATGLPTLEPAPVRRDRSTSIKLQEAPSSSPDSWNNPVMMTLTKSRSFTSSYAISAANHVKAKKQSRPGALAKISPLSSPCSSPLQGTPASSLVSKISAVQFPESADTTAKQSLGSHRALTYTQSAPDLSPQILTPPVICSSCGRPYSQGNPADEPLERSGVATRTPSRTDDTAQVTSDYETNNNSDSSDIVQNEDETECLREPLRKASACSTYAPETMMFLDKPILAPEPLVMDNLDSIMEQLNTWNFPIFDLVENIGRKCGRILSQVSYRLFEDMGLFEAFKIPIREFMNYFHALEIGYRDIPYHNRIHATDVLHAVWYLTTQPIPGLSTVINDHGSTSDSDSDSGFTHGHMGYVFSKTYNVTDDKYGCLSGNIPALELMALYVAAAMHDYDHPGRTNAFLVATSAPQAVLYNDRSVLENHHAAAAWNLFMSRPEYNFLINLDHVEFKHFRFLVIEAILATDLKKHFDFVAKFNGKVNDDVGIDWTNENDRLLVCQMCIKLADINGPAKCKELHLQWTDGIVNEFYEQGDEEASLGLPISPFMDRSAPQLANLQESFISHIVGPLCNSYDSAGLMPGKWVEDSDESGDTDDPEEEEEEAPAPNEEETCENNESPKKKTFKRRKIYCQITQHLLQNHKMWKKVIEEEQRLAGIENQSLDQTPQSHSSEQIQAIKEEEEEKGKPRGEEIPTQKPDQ
# [23] = biological target: Penicillin-binding protein 3 (Pseudomonas aeruginosa) (UniProt Q51504); experiment: Stabilization of Pseudomonas aeruginosa PBP3 assessed as melting temperature at 1 mM by DSF thermal shift assay (reference value: 44.1 +/- 0.14 degC); how it was run: as §1
# [24] = Solubility in pH 7.5 phosphate buffer by nephelometry; format: physicochemical
# How it was run: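 Solubility in pH 7.5 phosphate buffer, measured by nephelometry.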
# [25] = biological target: Penicillin-binding protein 3 (Pseudomonas aeruginosa, UniProt Q51504); experiment: Inhibition of Pseudomonas aeruginosa PBP3 assessed as reduction in fluorescence intensity of bocillin labeled protein pre-incubated for 20 mins before bocillin addition by SDS-PAGE analysis
# Chain of Penicillin-binding protein 3 (Q51504 whole entry): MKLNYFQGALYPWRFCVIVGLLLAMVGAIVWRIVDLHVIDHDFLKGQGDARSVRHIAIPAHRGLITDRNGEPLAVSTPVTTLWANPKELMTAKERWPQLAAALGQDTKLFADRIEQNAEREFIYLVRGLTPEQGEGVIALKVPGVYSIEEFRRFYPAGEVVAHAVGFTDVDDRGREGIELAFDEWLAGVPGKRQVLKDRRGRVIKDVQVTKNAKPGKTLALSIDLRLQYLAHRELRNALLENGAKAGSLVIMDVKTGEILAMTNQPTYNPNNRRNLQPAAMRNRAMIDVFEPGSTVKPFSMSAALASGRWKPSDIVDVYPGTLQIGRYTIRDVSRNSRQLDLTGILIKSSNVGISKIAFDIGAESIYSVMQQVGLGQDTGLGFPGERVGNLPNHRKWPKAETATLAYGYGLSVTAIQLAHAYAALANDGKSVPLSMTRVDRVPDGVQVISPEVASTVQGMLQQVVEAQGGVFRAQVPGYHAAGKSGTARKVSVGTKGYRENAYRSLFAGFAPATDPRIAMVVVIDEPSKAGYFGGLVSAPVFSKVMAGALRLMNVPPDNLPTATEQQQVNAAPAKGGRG
# [26] = Substrate activity at NDM-1 (unknown origin) assessed as Kcat for compound hydrolysis by diode array spectrophotometry; format: ADME; conditions: bacteria
# How it was run: (§5)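 The compound is the substrate, in molar excess for pseudo-first-order conditions. Hydrolysis is followed spectrophotometrically at Δε336 = −5500 M−1 cm−1 in a 1 cm quartz cuvette.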
# [27] = Volume of distribution at steady state in CD1 mouse at 50 mg/kg, iv after 2 hrs by HPLC-MS/MS analysis; format: ADME, organism-based; conditions: in vivo; how it was run: as §2
# [28] = AUC (extrapolated) in CD1 mouse at 50 mg/kg, iv after 2 hrs by HPLC-MS/MS analysis; format: ADME, organism-based; conditions: in vivo; how it was run: as §2
# [29] = Substrate activity at OXA-23 (unknown origin) assessed as compound hydrolysis at 100 uM by diode array spectrophotometry; format: ADME; conditions: bacteria
# Pseudomonas aeruginosa [30] = experiment: Antimicrobial activity against Pseudomonas aeruginosa PAO1 in presence of 0.1 ug/ml iron by standard broth microdilution method; format: functional
# How it was run: (§6)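 CLSI broth microdilution in iron-depleted cation-adjusted Mueller–Hinton broth, made by cation-exchange resin treatment, with an inoculum of 6 × 10^4 CFU/mL. For the iron series, soluble iron is added to the depleted medium. Total iron in the tested media is expected to be 0.02, 0.12, 1.02 and 10.02 μg/mL.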
# [31] = Plasma concentration CD1 mouse at 50 mg/kg, iv after 2 hrs by HPLC-MS/MS analysis; format: ADME, organism-based; how it was run: as §2
# [32] = Substrate activity at NDM-1 (unknown origin) assessed as Kcat/Km ratio for compound hydrolysis by diode array spectrophotometry; format: ADME; conditions: bacteria; how it was run: as §5
# Pseudomonas aeruginosa [33] = experiment: Antimicrobial activity against Pseudomonas aeruginosa PAO1 in presence of 1 ug/ml iron by standard broth microdilution method; format: functional; how it was run: as §4
# [34] = Substrate activity at VIM-2 (unknown origin) assessed as Kcat/Km ratio for compound hydrolysis by diode array spectrophotometry; format: ADME; conditions: bacteria
# [35] = Substrate activity at IMP-1 (unknown origin) assessed as Kcat for compound hydrolysis by diode array spectrophotometry; format: ADME; conditions: bacteria
# [36] = Substrate activity at OXA-24 (unknown origin) assessed as compound hydrolysis at 100 uM by diode array spectrophotometry; format: ADME; conditions: bacteria
# [37] = Initial drug concentration in CD1 mouse at 50 mg/kg, iv after 2 hrs by HPLC-MS/MS analysis; format: ADME, organism-based; conditions: in vivo; how it was run: as §2
# [38] = Inhibition of Acinetobacter baumanni PBP3 assessed as reduction in fluorescence intensity of bocillin labeled protein by SDS-PAGE analysis; design: species or system Acinetobacter baumannii
# Pseudomonas aeruginosa [39] = experiment: Antimicrobial activity against Pseudomonas aeruginosa PAO1 in absence of iron by standard broth microdilution method; format: functional; how it was run: as §6
# Chain of Penicillin-binding protein 3 (Pseudomonas aeruginosa) (Q51504 as listed by the source): as the sequence (Q51504 whole entry) above
smiles,measurement,setting,value
CC(C)(O/N=C(\C(=O)N[C@@H]1C(=O)N2C(C(=O)[O-])=C(C[n+]3ccccc3)CS[C@H]12)c1csc(N)n1)C(=O)O [CEFTAZIDIME],Tm,[1],56.5 °C
same,MIC,Pseudomonas aeruginosa [2],1 µg/mL
same,MIC,Pseudomonas aeruginosa [3],1 µg/mL
same,MIC50,Escherichia coli,2 µg/mL
same,MIC90,Escherichia coli,> 16 µg/mL
same,MIC,Pseudomonas aeruginosa [4],1 µg/mL
same,MIC50,Klebsiella pneumoniae,> 64 µg/mL
same,MIC90,Klebsiella pneumoniae,> 64 µg/mL
same,MIC50,Pseudomonas aeruginosa [5],4 µg/mL
same,MIC90,Pseudomonas aeruginosa [5],> 16 µg/mL
same,MIC,Pseudomonas aeruginosa [6],1 µg/mL
C[C@@H](O)[C@H]1C(=O)N2C(C(=O)O)=C(S[C@@H]3CN[C@H](C(=O)N(C)C)C3)[C@H](C)[C@H]12 [MEROPENEM],degraded at 24 h,[7],> 30%
same,MIC50,Escherichia coli,≤ 1 µg/mL
same,MIC90,Escherichia coli,8 µg/mL
same,MIC50,Klebsiella pneumoniae,16 µg/mL
same,MIC90,Klebsiella pneumoniae,> 64 µg/mL
same,MIC50,Pseudomonas aeruginosa [5],2 µg/mL
same,MIC90,Pseudomonas aeruginosa [5],> 8 µg/mL
CC(C)(O/N=C(\C(=O)N[C@H]1CN2CC(C(=O)NCCN3C(=O)c4cc(O)c(O)cc4C3=O)=C(C(=O)O)N2C1=O)c1csc(N)n1)C(=O)O,t1/2,[8],11 h
same,t1/2,[9],> 1 h
same,Kcat,[10],20 s⁻¹
same,Activity,[11],Not Active
same,inhibition (INH),Cytochrome P450,Not Active
same,Kcat/Km,[12],70000 M⁻¹ s⁻¹
same,inhibition,[13],63%
same,MIC,Pseudomonas aeruginosa [2],> 16 µg/mL
same,degraded at 336 h,[14],4%
same,MIC,Pseudomonas aeruginosa [15],> 16 µg/mL
same,Activity,Hepatocyte,Non-Toxic
same,AUClast,[16],55866 ng·h/mL
same,AUC,[17],57791 ng·h/mL
same,t1/2,[18],> 1 h
same,Activity,[19],Not Active
same,ΔTm,[20],7 °C
same,Activity,[21],Not Active
same,inhibition,[22],66%
same,MIC,Pseudomonas aeruginosa [3],0.5 µg/mL
same,Tm,[23],51 °C
same,MIC50,Escherichia coli,1 µg/mL
same,solubility kinetic,[24],> 100 µM
same,IC50,[25],2500 nM
same,Kcat,[26],7 s⁻¹
same,Vdss,[27],2 L/kg
same,%AUCextra,[28],3%
same,Activity,[29],Not Active
same,MIC,Pseudomonas aeruginosa [30],2 µg/mL
same,MIC50,Klebsiella pneumoniae,1 µg/mL
same,concentration at 2 h,[31],1400 ng/mL
same,MIC50,Pseudomonas aeruginosa [5],1 µg/mL
same,MIC90,Pseudomonas aeruginosa [5],8 µg/mL
same,Kcat/Km,[32],20000 M⁻¹ s⁻¹
same,MIC,Pseudomonas aeruginosa [33],16 µg/mL
same,Kcat/Km,[34],20000 M⁻¹ s⁻¹
same,MIC,Pseudomonas aeruginosa [6],> 16 µg/mL
same,Kcat,[35],5 s⁻¹
same,Activity,[36],Not Active
same,C0,[37],200844 ng/mL
C[C@@H](O)[C@H]1C(=O)N2C(C(=O)O)=C(S[C@@H]3CN[C@H](CNS(N)(=O)=O)C3)[C@H](C)[C@H]12 [DORIPENEM],IC50,[38],2300 nM
NC(=O)[C@@H]1CC[C@@H]2CN1C(=O)N2OS(=O)(=O)O [AVIBACTAM],MIC50,Klebsiella pneumoniae,0.5 µg/mL
same,MIC90,Klebsiella pneumoniae,2 µg/mL
same,MIC50,Pseudomonas aeruginosa [5],4 µg/mL
same,MIC90,Pseudomonas aeruginosa [5],> 32 µg/mL
C[C@@H](O)[C@H]1C(=O)N2C(C(=O)O)=C(SCCN=CN)C[C@H]12 [IMIPENEM ANHYDROUS],Kcat,[10],57 s⁻¹
same,Kcat/Km,[12],3.2e+06 M⁻¹ s⁻¹
same,Kcat/Km,[34],6.7e+06 M⁻¹ s⁻¹
same,Kcat,[35],36 s⁻¹
CC(C)(O/N=C(\C(=O)N[C@@H]1C(=O)N2C(C(=O)[O-])=C(C[N+]3(CCNC(=O)c4ccc(O)c(O)c4Cl)CCCC3)CS[C@H]12)c1csc(N)n1)C(=O)O [CEFIDEROCOL],MIC,Pseudomonas aeruginosa [39],0.06 µg/mL
same,MIC,Pseudomonas aeruginosa [2],0.25 µg/mL
same,MIC,Pseudomonas aeruginosa [15],2 µg/mL
same,MIC,Pseudomonas aeruginosa [3],0.13 µg/mL
same,MIC,Pseudomonas aeruginosa [4],0.13 µg/mL
same,MIC,Pseudomonas aeruginosa [33],0.5 µg/mL
same,MIC,Pseudomonas aeruginosa [6],1 µg/mL
